Results published in ChEMBL document CHEMBL3797186, “Single Residue Substitutions That Confer Voltage-Gated Sodium Ion Channel Subtype Selectivity in the NaV1.7 Inhibitory Peptide GpTx-1” (J Med Chem, 2016).
Positions of bridges follow the written chain, without caps; N, C: chain ends. Residues, ends and D or L forms follow the SMILES beside them.

Columns and labels:
[1] = molecular target: Sodium channel protein type 9 subunit alpha (Homo sapiens, UniProt Q15858); test: Inhibition of human Nav1.7 expressed in HEK293 cells assessed as inward peak current by ion-works quattro patch clamp electrophysiology method; format: cell-based
Chain of Sodium channel protein type 9 subunit alpha (Q15858 whole entry): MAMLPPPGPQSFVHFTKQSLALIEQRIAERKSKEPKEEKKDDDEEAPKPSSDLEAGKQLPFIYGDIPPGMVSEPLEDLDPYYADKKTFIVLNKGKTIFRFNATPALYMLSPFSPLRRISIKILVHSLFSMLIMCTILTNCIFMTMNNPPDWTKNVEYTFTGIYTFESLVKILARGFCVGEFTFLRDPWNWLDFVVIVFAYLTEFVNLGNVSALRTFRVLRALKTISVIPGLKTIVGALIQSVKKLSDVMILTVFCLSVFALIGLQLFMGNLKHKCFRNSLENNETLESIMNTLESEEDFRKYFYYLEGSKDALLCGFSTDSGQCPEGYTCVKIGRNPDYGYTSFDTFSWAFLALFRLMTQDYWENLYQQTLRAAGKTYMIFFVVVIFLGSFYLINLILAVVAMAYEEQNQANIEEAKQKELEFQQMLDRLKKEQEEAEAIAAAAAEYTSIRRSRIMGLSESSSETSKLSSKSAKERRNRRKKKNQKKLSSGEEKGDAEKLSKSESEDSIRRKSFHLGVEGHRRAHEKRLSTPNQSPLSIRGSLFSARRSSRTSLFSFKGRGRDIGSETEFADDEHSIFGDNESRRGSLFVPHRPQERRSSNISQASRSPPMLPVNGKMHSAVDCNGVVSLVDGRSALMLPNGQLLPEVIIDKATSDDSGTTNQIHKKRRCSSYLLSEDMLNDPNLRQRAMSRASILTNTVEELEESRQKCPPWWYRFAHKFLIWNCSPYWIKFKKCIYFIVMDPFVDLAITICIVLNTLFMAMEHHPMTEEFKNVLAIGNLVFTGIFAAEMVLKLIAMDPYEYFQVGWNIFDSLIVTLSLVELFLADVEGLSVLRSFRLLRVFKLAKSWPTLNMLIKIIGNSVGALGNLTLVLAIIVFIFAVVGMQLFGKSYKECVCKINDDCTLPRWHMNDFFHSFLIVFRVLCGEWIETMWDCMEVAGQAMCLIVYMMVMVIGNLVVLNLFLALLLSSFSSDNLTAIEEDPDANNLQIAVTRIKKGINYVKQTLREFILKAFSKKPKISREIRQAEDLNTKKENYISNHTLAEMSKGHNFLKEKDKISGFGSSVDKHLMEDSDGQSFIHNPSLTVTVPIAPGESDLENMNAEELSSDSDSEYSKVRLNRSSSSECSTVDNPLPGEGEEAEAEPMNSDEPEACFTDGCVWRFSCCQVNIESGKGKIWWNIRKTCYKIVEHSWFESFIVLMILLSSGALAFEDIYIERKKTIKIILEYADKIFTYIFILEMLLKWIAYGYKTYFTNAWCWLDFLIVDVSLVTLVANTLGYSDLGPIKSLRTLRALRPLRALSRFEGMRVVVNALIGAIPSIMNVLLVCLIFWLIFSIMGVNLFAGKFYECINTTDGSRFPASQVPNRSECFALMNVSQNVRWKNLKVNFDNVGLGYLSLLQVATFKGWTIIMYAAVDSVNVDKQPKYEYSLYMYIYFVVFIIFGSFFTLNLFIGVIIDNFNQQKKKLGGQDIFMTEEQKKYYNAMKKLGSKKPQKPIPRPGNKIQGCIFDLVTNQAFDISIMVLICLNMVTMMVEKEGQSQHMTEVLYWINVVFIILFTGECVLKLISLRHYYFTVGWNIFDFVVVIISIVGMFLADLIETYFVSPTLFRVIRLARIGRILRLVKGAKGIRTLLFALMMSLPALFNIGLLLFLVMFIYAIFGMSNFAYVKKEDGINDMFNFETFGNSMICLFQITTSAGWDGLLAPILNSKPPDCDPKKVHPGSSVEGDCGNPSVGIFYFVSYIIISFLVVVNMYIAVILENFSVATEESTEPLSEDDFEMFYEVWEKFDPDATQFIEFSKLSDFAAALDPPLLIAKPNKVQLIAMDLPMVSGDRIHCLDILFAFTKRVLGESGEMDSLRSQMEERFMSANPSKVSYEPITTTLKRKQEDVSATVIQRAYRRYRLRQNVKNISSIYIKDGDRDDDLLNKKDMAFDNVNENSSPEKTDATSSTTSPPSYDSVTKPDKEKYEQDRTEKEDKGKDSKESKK

[2] = molecular target: Sodium channel protein type 5 subunit alpha (Homo sapiens, UniProt Q14524); test: Inhibition of human Nav1.5 expressed in HEK293 cells assessed as inward peak current by ion-works quattro patch clamp electrophysiology method; format: cell-based
Chain of Sodium channel protein type 5 subunit alpha (Q14524 whole entry): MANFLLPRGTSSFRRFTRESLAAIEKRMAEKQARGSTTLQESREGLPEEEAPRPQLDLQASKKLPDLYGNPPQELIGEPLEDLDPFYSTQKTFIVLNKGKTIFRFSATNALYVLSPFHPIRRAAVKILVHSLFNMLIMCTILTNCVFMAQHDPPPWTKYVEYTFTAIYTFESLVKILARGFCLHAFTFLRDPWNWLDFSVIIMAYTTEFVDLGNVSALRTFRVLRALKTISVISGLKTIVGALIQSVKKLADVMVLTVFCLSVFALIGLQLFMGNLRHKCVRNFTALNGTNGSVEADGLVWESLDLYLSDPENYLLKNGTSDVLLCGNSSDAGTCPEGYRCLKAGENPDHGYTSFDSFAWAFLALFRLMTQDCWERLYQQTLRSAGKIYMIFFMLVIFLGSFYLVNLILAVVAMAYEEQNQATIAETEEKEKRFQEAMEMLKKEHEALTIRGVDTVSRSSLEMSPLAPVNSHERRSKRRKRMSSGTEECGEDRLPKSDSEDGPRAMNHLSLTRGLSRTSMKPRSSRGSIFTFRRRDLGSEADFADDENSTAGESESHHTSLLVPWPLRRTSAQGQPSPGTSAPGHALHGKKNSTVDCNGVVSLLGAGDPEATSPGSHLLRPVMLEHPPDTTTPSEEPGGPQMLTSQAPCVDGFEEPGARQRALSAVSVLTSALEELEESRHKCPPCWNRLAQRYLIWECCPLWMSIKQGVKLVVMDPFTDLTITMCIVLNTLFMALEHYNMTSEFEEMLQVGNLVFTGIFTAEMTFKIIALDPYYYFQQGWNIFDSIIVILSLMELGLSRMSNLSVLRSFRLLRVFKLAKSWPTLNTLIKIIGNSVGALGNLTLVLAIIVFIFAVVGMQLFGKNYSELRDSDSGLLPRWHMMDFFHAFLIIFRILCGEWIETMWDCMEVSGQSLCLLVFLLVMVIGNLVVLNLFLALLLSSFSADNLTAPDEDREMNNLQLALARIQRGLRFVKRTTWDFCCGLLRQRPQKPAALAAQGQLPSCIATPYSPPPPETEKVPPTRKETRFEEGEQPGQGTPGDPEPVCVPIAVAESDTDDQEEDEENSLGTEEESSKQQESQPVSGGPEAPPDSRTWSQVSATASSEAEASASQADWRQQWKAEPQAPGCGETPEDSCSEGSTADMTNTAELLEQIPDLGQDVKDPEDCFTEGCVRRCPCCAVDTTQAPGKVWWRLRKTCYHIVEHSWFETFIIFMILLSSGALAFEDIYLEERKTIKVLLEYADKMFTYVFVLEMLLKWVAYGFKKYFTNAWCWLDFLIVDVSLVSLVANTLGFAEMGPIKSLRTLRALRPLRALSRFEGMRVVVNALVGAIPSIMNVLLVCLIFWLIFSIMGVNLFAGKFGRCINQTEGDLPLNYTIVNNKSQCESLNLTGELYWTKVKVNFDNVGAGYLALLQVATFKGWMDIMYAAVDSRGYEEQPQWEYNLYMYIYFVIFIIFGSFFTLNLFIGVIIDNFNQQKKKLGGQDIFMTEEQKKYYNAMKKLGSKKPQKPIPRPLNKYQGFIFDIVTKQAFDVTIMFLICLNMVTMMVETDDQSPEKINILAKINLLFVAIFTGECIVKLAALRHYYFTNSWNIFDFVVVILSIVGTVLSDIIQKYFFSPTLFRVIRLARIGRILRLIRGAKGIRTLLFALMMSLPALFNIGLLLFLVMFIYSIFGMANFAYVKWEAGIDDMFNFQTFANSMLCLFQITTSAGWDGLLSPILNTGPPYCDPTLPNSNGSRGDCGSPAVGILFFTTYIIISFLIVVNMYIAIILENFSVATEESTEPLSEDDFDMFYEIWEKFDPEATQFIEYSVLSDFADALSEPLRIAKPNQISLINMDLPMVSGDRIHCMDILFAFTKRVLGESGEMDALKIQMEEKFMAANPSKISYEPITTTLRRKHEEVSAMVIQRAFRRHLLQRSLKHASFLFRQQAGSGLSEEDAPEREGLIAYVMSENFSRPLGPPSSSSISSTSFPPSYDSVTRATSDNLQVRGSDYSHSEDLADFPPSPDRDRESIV
In short: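 Stable HEK293 line expressing human NaV1.5, recorded by population patch clamp on the IonWorks Quattro.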

| SMILES | IC50 [1] | IC50 [2] |
| --- | --- | --- |
| CC[C@H](C)[C@@H]1NC(=O)[C@@H]2CSSC[C@@H]3NC(=O)[C@H](C(C)C)NC(=O)[C@H](CC(C)C)NC(=O)[C@H](CC(N)=O)NC(=O)[C@@H]4CCCN4C(=O)[C@H](CCCNC(=N)N)NC(=O)[C@H](CSSC[C@H](NC(=O)[C@H](CC(=O)O)NC(=O)[C@@H](N)Cc4c[nH]c5ccccc45)C(=O)N[C@@H](CC(C)C)C(=O)NCC(=O)N[C@@H](Cc4ccccc4)C(=O)N[C@@H](CCSC)C(=O)N[C@@H](CCCNC(=N)N)C(=O)N[C@@H](CCCCN)C(=O)N2)NC(=O)[C@H](CSSC[C@@H](C(=O)N[C@@H](CCCCN)C(=O)N[C@@H](Cc2ccc(O)cc2)C(=O)N[C@H](C(=O)N[C@@H](Cc2ccccc2)C(N)=O)C(C)C)NC(=O)[C@H](Cc2c[nH]c4ccccc24)NC(=O)[C@H](CCCCN)NC(=O)[C@H](Cc2cnc[nH]2)NC(=O)[C@H]([C@@H](C)O)NC(=O)[C@H](CCCNC(=N)N)NC(=O)[C@H](CO)NC3=O)NC(=O)[C@H](CCCCN)NC(=O)[C@H](CC(=O)O)NC(=O)[C@H](CC(N)=O)NC(=O)[C@H](CC(=O)O)NC(=O)[C@@H]2CCCN2C1=O | 200 nM | > 5000 nM |
| CC[C@H](C)[C@@H]1NC(=O)[C@@H]2CSSC[C@@H]3NC(=O)[C@H](C(C)C)NC(=O)[C@H](CC(C)C)NC(=O)[C@H](CC(N)=O)NC(=O)[C@@H]4CCCN4C(=O)[C@H](CCCNC(=N)N)NC(=O)[C@H](CSSC[C@H](NC(=O)[C@@H](N)CC(=O)O)C(=O)N[C@@H](CC(C)C)C(=O)NCC(=O)N[C@@H](Cc4ccccc4)C(=O)N[C@@H](CCSC)C(=O)N[C@@H](CCCNC(=N)N)C(=O)N[C@@H](CCCCN)C(=O)N2)NC(=O)[C@H](CSSC[C@@H](C(=O)N[C@@H](CCCCN)C(=O)N[C@@H](CCC(=O)O)C(=O)N[C@H](C(=O)N[C@@H](Cc2ccccc2)C(N)=O)C(C)C)NC(=O)[C@H](Cc2c[nH]c4ccccc24)NC(=O)[C@H](CCCCN)NC(=O)[C@H](Cc2cnc[nH]2)NC(=O)[C@H]([C@@H](C)O)NC(=O)[C@H](CCCNC(=N)N)NC(=O)[C@H](CO)NC3=O)NC(=O)[C@H](CCCCN)NC(=O)[C@H](CC(=O)O)NC(=O)[C@H](CC(N)=O)NC(=O)[C@H](CC(=O)O)NC(=O)[C@@H]2CCCN2C1=O (H-DCLGFMRKCIPDNDKCCRPNLVCSRTHKWCKEVF-NH2; disulfide 2-17, 9-23, 16-30) | > 5000 nM | > 5000 nM |
| CC[C@@H](C)[C@H]1NC(=O)[C@H]2CSSC[C@@H]3NC(=O)[C@@H](C(C)C)NC(=O)[C@H](CC(C)C)NC(=O)[C@@H](CC(N)=O)NC(=O)[C@@H]4CCCN4C(=O)[C@H](CCCNC(=N)N)NC(=O)[C@H](CSSC[C@H](NC(=O)[C@@H](CC(=O)O)NC(=O)[C@@H](C)N)C(=O)N[C@@H](CC(C)C)C(=O)NCC(=O)N[C@@H](Cc4ccccc4)C(=O)N[C@H](CCSC)C(=O)N[C@@H](CCCNC(=N)N)C(=O)N[C@@H](CCCCN)C(=O)N2)NC(=O)[C@@H](CSSC[C@@H](C(=O)N[C@@H](CCCCN)C(=O)N[C@@H](Cc2ccc(O)cc2)C(=O)N[C@H](C(=O)N[C@@H](Cc2ccccc2)C(N)=O)C(C)C)NC(=O)[C@@H](Cc2c[nH]c4ccccc24)NC(=O)[C@H](CCCCN)NC(=O)[C@H](Cc2cnc[nH]2)NC(=O)[C@@H]([C@H](C)O)NC(=O)[C@@H](CCCNC(=N)N)NC(=O)[C@H](CO)NC3=O)NC(=O)[C@@H](CCCCN)NC(=O)[C@H](CC(=O)O)NC(=O)[C@@H](CC(N)=O)NC(=O)[C@H](CC(=O)O)NC(=O)[C@@H]2CCCN2C1=O | 370 nM | > 5000 nM |
| CC[C@H](C)[C@@H]1NC(=O)[C@@H]2CSSC[C@@H]3NC(=O)[C@H](C(C)C)NC(=O)[C@H](CC(C)C)NC(=O)[C@H](CC(N)=O)NC(=O)[C@@H]4CCCN4C(=O)[C@H](CCCNC(=N)N)NC(=O)[C@H](CSSC[C@H](NC(=O)[C@@H](N)CC(=O)O)C(=O)N[C@@H](CC(C)C)C(=O)NCC(=O)N[C@@H](Cc4ccccc4)C(=O)N[C@@H](CCCCN)C(=O)N[C@@H](CCCNC(=N)N)C(=O)N[C@@H](CCCCN)C(=O)N2)NC(=O)[C@H](CSSC[C@@H](C(=O)N[C@@H](CCCCN)C(=O)N[C@@H](Cc2ccc(O)cc2)C(=O)N[C@H](C(=O)N[C@@H](Cc2ccccc2)C(N)=O)C(C)C)NC(=O)[C@H](Cc2c[nH]c4ccccc24)NC(=O)[C@H](CCCCN)NC(=O)[C@H](Cc2cnc[nH]2)NC(=O)[C@H]([C@@H](C)O)NC(=O)[C@H](CCCNC(=N)N)NC(=O)[C@H](CO)NC3=O)NC(=O)[C@H](CCCCN)NC(=O)[C@H](CC(=O)O)NC(=O)[C@H](CC(N)=O)NC(=O)[C@H](CC(=O)O)NC(=O)[C@@H]2CCCN2C1=O (H-DCLGFKRKCIPDNDKCCRPNLVCSRTHKWCKYVF-NH2; disulfide 2-17, 9-23, 16-30) | > 5000 nM | > 5000 nM |
| CSCC[C@@H]1NC(=O)[C@H](Cc2ccccc2)NC(=O)CNC(=O)[C@H](CC(C)C)NC(=O)[C@@H](NC(=O)[C@@H](N)CC(=O)O)CSSC[C@@H]2NC(=O)[C@@H]3CSSC[C@@H](C(=O)N[C@@H](CCCCN)C(=O)N[C@@H](Cc4ccc(O)cc4)C(=O)N[C@H](C(=O)N[C@@H](Cc4ccccc4)C(N)=O)C(C)C)NC(=O)[C@H](Cc4c[nH]c5ccccc45)NC(=O)[C@H](CCCCN)NC(=O)[C@H](Cc4cnc[nH]4)NC(=O)[C@H]([C@@H](C)O)NC(=O)[C@H](CCCNC(=N)N)NC(=O)[C@H](CO)NC(=O)[C@H](CSSC[C@H](NC(=O)[C@H](CCCCN)NC(=O)[C@H](CCCNC(=N)N)NC1=O)C(=O)N[C@@H](CC(C)C)C(=O)N1CCC[C@H]1C(=O)N[C@@H](CC(=O)O)C(=O)N[C@@H](CC(N)=O)C(=O)N[C@@H](CC(=O)O)C(=O)N[C@@H](CCCCN)C(=O)N3)NC(=O)[C@H](C(C)C)NC(=O)[C@H](CC(C)C)NC(=O)[C@H](CC(N)=O)NC(=O)[C@@H]1CCCN1C(=O)[C@H](CCCNC(=N)N)NC2=O (H-DCLGFMRKCLPDNDKCCRPNLVCSRTHKWCKYVF-NH2; disulfide 2-17, 9-23, 16-30) | 140 nM | > 5000 nM |
| CC[C@H](C)[C@@H]1NC(=O)[C@@H]2CSSC[C@@H]3NC(=O)[C@H](C(C)C)NC(=O)[C@H](CC(C)C)NC(=O)[C@H](CC(N)=O)NC(=O)[C@@H]4CCCN4C(=O)[C@H](CCCNC(=N)N)NC(=O)[C@H](CSSC[C@H](NC(=O)[C@@H](N)CC(=O)O)C(=O)N[C@@H](CC(C)C)C(=O)NCC(=O)N[C@@H](Cc4ccccc4)C(=O)N[C@@H](CCSC)C(=O)N[C@@H](CCCCN)C(=O)N[C@@H](CCCCN)C(=O)N2)NC(=O)[C@H](CSSC[C@@H](C(=O)N[C@@H](CCCCN)C(=O)N[C@@H](Cc2ccc(O)cc2)C(=O)N[C@H](C(=O)N[C@@H](Cc2ccccc2)C(N)=O)C(C)C)NC(=O)[C@H](Cc2c[nH]c4ccccc24)NC(=O)[C@H](CCCCN)NC(=O)[C@H](Cc2c[nH]cn2)NC(=O)[C@H]([C@@H](C)O)NC(=O)[C@H](CCCNC(=N)N)NC(=O)[C@H](CO)NC3=O)NC(=O)[C@H](CCCCN)NC(=O)[C@H](CC(=O)O)NC(=O)[C@H](CC(N)=O)NC(=O)[C@H](CC(=O)O)NC(=O)[C@@H]2CCCN2C1=O (H-DCLGFMKKCIPDNDKCCRPNLVCSRTHKWCKYVF-NH2; disulfide 2-17, 9-23, 16-30) | 540 nM | > 5000 nM |
